Variants at the floor of the assay were thinned out.
B1: tRNA (parent)
chain: GUUCCGUUGGCGUAAUGGUAACGCGUCUCCCUCCUAAGGAGAAGACUGCGGGUUCGAGUCCCGUACGGAACG

Variants of: B1
Experiment: yeast fitness relative to wild type (ratio to wild type); higher = fitter; tRNA-Arg(CCU), competitive growth, 37 C, YPD
Procedure, shortened: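 Variants of the tRNA-Arg(CCU) gene, chemically synthesised with a 3% per-site mutation rate at 69 sites, were placed at the native genomic locus in Saccharomyces cerevisiae. The pooled strains were competed in YPD at 37°C for 24 hours in six parallel replicates. Gene amplicons from the start population and from each end population were read by 100-nucleotide paired-end sequencing. Darwinian fitness relative to wild type came from changes in genotype frequencies; genotypes needed ≥ 100 starting reads, and estimates < 0.5 were set to 0.5.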

Variant | yeast fitness
C27U C30G A40G G51C U64C | ≤ 0.5
C27U C55A | 0.583
C27U C55G | 0.675
U28A C34U C61U | 0.554
U28A A40C C66U | 0.658
U28A G44A G50A A57G G63A | ≤ 0.5
U28A C34G G39C A57G C66U | ≤ 0.5
U28A C49A A65C | 0.528
C27U G67A | 1.02
U28A C46A C60U C66U | ≤ 0.5
U28A A40G A43U A65U C66U | ≤ 0.5
C27U U64C C66A | ≤ 0.5
U28C A40G A70C | 0.576
U28A A57C C66G | ≤ 0.5
C27U G48A C49U A70U | 0.752
U28C C29U | 0.806
U28C A45G C66U | 0.72
U28C C31A | 0.784
U28C C31G | 0.907
C27U C34A | 0.728
C27U C34G | 0.698
C27U U59A C66U | ≤ 0.5
U28A G38C G41A C46A | ≤ 0.5
U28A A37G G41C | ≤ 0.5

Variant | yeast fitness
C27U G44C | 1.03
C27U C30U U53A A69C | 0.507
C27U U54C G67C | 0.54
U28C A36G G41A A42C | ≤ 0.5
U28A C29U A37G G52C | ≤ 0.5
C27U U28A A40U | 0.671
C27U C62A | 0.764
C27U C62U | 1.01
C27U U47G C55G G58C | 0.67
C27U U32A C33A | 0.51
C27U U32C G41A A42U G44A C46U G58A C60U | ≤ 0.5
U28A C30G | 0.51
U28A C30A | 0.759
C27U C33G G39A A43G A57G C61U C62U | ≤ 0.5
C27U G38C A40U A45G G52A A65C | ≤ 0.5
C27U U28A U32A C34U A36C G48A C60U | ≤ 0.5
C27U C46A A70G | 0.66
U28A C49U U54G C62U | ≤ 0.5
C27U U35C A36G C49G | ≤ 0.5
U28A C49A | 0.644
U28A C49G | 0.818
U28A C49U | 0.804
C27U G58C U59C A70G | ≤ 0.5
C27U G44C U59G | ≤ 0.5

Variant | yeast fitness
U28A C29G A57C G67A | ≤ 0.5
U28A A40U C62A | 0.943
C27U U53A | 0.628
U28A A37U | 0.73
C27U U32A A69U | 0.774
C27U C34A G44C C62A | 0.539
C27U C30G A40G G51C | ≤ 0.5
U28A A40U A69U | 0.769
U28A G48A C60G | ≤ 0.5
U28A C33A G51C A57C | ≤ 0.5
C27U C34G A45U | 0.511
U28A C31A C33U A37C G50A A65U | ≤ 0.5
C27U U35C A37C A40U A43U | ≤ 0.5
C27U C30U A40U G48C G63A | 0.535
U28A U32C | 0.833
U28A U32A C55G | ≤ 0.5
C27U C46A G50A C62U | 0.888
U28C A40G G51C A65U | 0.545
U28A C30U A40G U54G | ≤ 0.5
C27U G58C U64C | 0.73
C27U G56C C66U | ≤ 0.5
U28C C29G A43U C49U U54G C66A | ≤ 0.5
C27U C46U G67U | 0.626
U28A A36G G52C | ≤ 0.5

Variant | yeast fitness
C27U C33G A43G U53C A57G C61U C62U A70G | ≤ 0.5
C27U C62U A65U | 0.718
C27U C33G A43G G48A G52A | ≤ 0.5
C27U G39A C46U | 0.918
C27U C31A G44C A70G | ≤ 0.5
U28C C30U A45C G58A G67U | ≤ 0.5
U28C C29G C33A G68C | ≤ 0.5
U28A G44C | 0.813
C27U C33A A40C | 0.574
C27U C66G G67C | ≤ 0.5
U28A C55G C66U | ≤ 0.5
C27U U59G G68C | 0.539
U28C C31A G41A G58C C66U | ≤ 0.5
C27U C60U C66U | 0.695
C27U C31G | 0.713
C27U C31U | 1.07
U28A C29G C33U C34G A42U U59C | ≤ 0.5
C27U C30G U32C A70U | 0.585
U28A C30U C66U | ≤ 0.5
U28A U59C | 0.647
U28A U59A | 0.633
U28C C29A C31G C55A G58A | ≤ 0.5
U28C A40G | 0.807
C27U C62A C66U | ≤ 0.5

Variant | yeast fitness
C27U U32C G41A C55A G63C | ≤ 0.5
C27U U47G | 0.621
C27U U47A | 0.721
C27U U47C | 0.975
C27U G63C | 0.715
U28C C33A A42C A45U G63C | ≤ 0.5
U28C A40C C66G | 0.733
U28A G41A | 0.697
U28A C29G C31U U54C | ≤ 0.5
C27U U28G C33G A36G | ≤ 0.5
U28A A36C A45G | ≤ 0.5
U28A C34U G52A | ≤ 0.5
C27U C31U G51C C66A | ≤ 0.5
U28A G58U A65C | ≤ 0.5
U28A A36U G48C | ≤ 0.5
C27U G48A A70U | 0.775
C27U C34G A40G C46G C49A U59C | ≤ 0.5
C27U G44C A65U | 0.691
C27U G39A G41A A69U | 0.674
C27U C33G A43G A45C C55A | ≤ 0.5
U28A C31U U32A C55U | ≤ 0.5
C27U G38A G48C | 0.562
C27U C30U U53A A65G A69C | ≤ 0.5
C27U C46A | 0.942

Variant | yeast fitness
C27U C46G | 1.04
C27U C46U | 0.978
C27U C33U A36U G63C | 0.541
C27U C61A | 0.62
C27U C61G | 0.647
U28A G48A C61A | ≤ 0.5
U28A C49U C55G | ≤ 0.5
C27U C30U C46U U54G A70G | 0.655
U28A C34U U47C C60U | ≤ 0.5
C27U C34U G44A | ≤ 0.5
U28A A40G G51C U54A G58C C66U | ≤ 0.5
C27U C49U C60A C61A | ≤ 0.5
U28A C46G G56A | 0.676
U28C A37C | 0.786
U28C A37G | 0.724
U28A A65C | 0.675
C27U U47A C61A A65G | ≤ 0.5
U28A C31G U35C U47C C60U C61U | ≤ 0.5
C27U C33G A43G | ≤ 0.5
C27U U54A | 0.543
C27U U47C G63A C66U | ≤ 0.5
U28A C29G G44C A65U | 0.935
C27U C60A | 0.552
C27U C60U | 0.849

Variant | yeast fitness
C27U G44C C62U | 0.733
C27U C46U A65U A70C | 0.828
U28A A45C C49A G50A | ≤ 0.5
U28A C61A | 0.612
C27U G39C C49U | ≤ 0.5
C27U G52C C60U | 0.521
U28A C34G C49G | ≤ 0.5
C27U C30U U53A | 0.62
C27U C31A A69C | 0.598
U28A C34U | 0.553
C27U U28A U32A C34U A36C C55A A70G | 0.539
U28C C29U G63C A65U | ≤ 0.5
C27U C62U A70C | 0.756
U28A C61G C62G | 0.533
C27U C31U G67C | 0.727
U28A A36G A37G | ≤ 0.5
C27U C31U A40U A45U C49G G63A | 0.589
U28A G39A C46A A57C | ≤ 0.5
U28C C30G C49G | ≤ 0.5
U28A G50C | 0.609
U28A C34U A45U C62A | ≤ 0.5
U28A A40G G51C U54A G58C | 0.582
U28A G52A U54A | ≤ 0.5
